According to ChEMBL document CHEMBL1144046, “2-Methylene 19-nor-25-dehydro-1alpha-hydroxyvitamin D3 26,23-lactones: synthesis, biological activities and molecular basis of passive antagonism” (Bioorg Med Chem, 2008):

Columns and labels:
[1] = molecular target: T1, Vitamin D3 receptor (Rattus norvegicus, UniProt P13053); assay: Displacement of [3H]1,25-(OH)2D3 from rat recombinant His-tagged VDR ligand-binding domain expressed in Escherichia coli BL21
T1 sequence (P13053 whole entry): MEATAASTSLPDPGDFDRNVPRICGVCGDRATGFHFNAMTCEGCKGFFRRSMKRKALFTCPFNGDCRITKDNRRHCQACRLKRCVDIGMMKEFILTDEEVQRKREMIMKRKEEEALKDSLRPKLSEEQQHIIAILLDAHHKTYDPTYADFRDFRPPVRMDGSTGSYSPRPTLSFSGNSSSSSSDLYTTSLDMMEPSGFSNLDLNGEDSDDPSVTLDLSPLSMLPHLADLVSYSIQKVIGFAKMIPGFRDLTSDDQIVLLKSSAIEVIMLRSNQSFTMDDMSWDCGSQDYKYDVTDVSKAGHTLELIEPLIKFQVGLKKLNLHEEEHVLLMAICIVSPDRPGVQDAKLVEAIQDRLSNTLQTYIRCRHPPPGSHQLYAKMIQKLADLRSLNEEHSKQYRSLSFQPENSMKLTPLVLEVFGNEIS
In short: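 Crude lysate of E. coli–expressed His-tagged rat VDR-LBD (aa 115–423), diluted 1000-fold in 50 mM Tris, 100 mM KCl, 5 mM DTT, 0.5% Chaps, pH 7.5, BSA 100 µg/mL. Ligand preincubated 1 h RT, then [3H]-1,25-(OH)2D3 (~5000 dpm) 18 h at 4 °C. Dextran-charcoal separation, scintillation counting; at least twice in duplicate; EC50 for 50% displacement.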

[2] = molecular target: T2, Vitamin D3 receptor (Homo sapiens, UniProt P11473); assay: Agonist activity at human VDR in COS7 cells assessed as induction of transcriptional transactivation after 24 hrs by mouse osteopontin luciferase reporter gene assay; assay type: functional, cell-based, COS-7
T2 sequence (P11473 whole entry): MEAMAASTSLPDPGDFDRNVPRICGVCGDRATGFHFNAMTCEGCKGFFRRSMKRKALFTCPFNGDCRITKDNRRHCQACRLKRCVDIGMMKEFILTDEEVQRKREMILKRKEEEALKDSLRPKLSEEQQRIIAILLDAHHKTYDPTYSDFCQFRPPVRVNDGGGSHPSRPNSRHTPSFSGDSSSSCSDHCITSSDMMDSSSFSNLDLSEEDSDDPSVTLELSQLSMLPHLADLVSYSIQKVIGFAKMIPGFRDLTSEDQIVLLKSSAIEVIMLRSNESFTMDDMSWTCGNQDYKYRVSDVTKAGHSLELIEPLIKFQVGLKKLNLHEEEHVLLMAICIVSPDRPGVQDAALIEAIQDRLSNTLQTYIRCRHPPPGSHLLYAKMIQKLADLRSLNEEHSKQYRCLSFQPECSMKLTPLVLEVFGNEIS

[3] = molecular target: T2, Vitamin D3 receptor; assay: Antagonist activity at human VDR in COS7 cells assessed as induction of transcriptional transactivation after 24 hrs by mouse osteopontin luciferase reporter gene assay; assay type: functional, cell-based, COS-7
In short: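 Cos7 cells grown in DMEM + 5% FBS, seeded 2 × 10⁴/well; after 24 h lipofected with hVDR expression plasmid, SPPx3-TK-Luc reporter and pRL-CMV control. After 4 h switched to 5% charcoal-treated FCS; next day ligand given with 10 nM 1,25-(OH)2D3 for 24 h. Dual luciferase normalized to internal control; IC50 from dose–response curves.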

[4] = molecular target: T2, Vitamin D3 receptor; assay: Agonist activity at human VDR in HEK293 cells assessed as induction of transcriptional transactivation after 24 hrs by mouse osteopontin luciferase reporter gene assay; assay type: functional, cell-based
[5] = molecular target: T2, Vitamin D3 receptor; assay: Antagonist activity at human VDR in HEK293 cells assessed as induction of transcriptional transactivation after 24 hrs by mouse osteopontin luciferase reporter gene assay; assay type: functional, cell-based
In short: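 HEK293 cells in DMEM + 5% FBS with penicillin/streptomycin, 37 °C, 5% CO2; calcium phosphate cotransfection of hVDR expression plasmid and SPPx3-TK-Luc reporter. Compounds added 8 h later with 10 nM 1,25-(OH)2D3; harvest after 16–24 h. Luciferase normalized to β-galactosidase; triplicate; IC50 from dose–response curves.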

EC50 [1]	EC50 [2]	IC50 [3]	EC50 [4]	IC50 [5]	SMILES
20 nM	150 nM	1000 nM	200 nM	300 nM	C=C1C[C@@H](C[C@@H](C)[C@H]2CC[C@H]3/C(=C/C=C4C[C@@H](O)C(=C)[C@H](O)C4)CCC[C@]23C)OC1=O
0.7 nM	25 nM		1 nM		C=C1C[C@H](C[C@@H](C)[C@H]2CC[C@H]3/C(=C/C=C4C[C@@H](O)C(=C)[C@H](O)C4)CCC[C@]23C)OC1=O
5 nM	10 nM	100 nM	15 nM		C=C1C[C@H](C[C@H](C)[C@H]2CC[C@H]3/C(=C/C=C4C[C@@H](O)C(=C)[C@H](O)C4)CCC[C@]23C)OC1=O
5 nM	6 nM	300 nM	20 nM		C=C1C[C@@H](C[C@H](C)[C@H]2CC[C@H]3/C(=C/C=C4C[C@@H](O)C(=C)[C@H](O)C4)CCC[C@]23C)OC1=O
